{"source": "paper PMC8603004", "about": "(EFSA Journal, 2021)", "key": {"[1]": {"test_system": "L5178Y TK +/− mouse lymphoma", "assay": "L5178Y TK+/− mouse lymphoma assay", "assay_type": "cell-based", "conditions": "up to 1,211 μg/mL, presence and absence of S9‐mix"}, "[2]": {"test_system": "human peripheral blood lymphocytes", "assay": "In vitro micronucleus assay", "assay_type": "cell-based"}, "[3]": {"test_system": "bone marrow cells of NMRI BR mice", "assay": "In vivo micronucleus test, intraperitoneal", "method_in_brief": "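A preliminary intraperitoneal toxicity study in NMRI BR mice set the top dose for the OECD TG 474 bone marrow micronucleus test. In the main test, mice were dosed ip at 250, 500 and 1,000 mg/kg bw and sampled at 24 h; top-dose and control groups were also sampled at 48 h. 2,000 PCEs were scored per animal.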"}, "Wistar rats [4]": {"test_system": "Wistar rats", "assay": "Two‐generation reproduction toxicity study", "conditions": "rat, in vivo"}, "[5]": {"assay": "Incubation of 14C‐3‐NOP in liver fractions", "assay_type": "in vitro ADME", "conditions": "Beagle, dog, liver S9", "method_in_brief": "(§1)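 14C-labelled test compound was incubated with or without NAD+ in liver S9, cytosol and microsomes from Sprague–Dawley rat, Wistar Han rat, Beagle dog and human. Aliquots were taken at several time points and the proteins precipitated. Supernatants were analysed by liquid scintillation counting and radio-HPLC, and half-life was derived from the time course.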"}, "[6]": {"test_system": "Chinese hamster V79 cells", "assay": "In vitro micronucleus assay", "assay_type": "cell-based", "method_in_brief": "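OECD TG 487 study, non-GLP, in Chinese hamster V79 cells. Concentrations were set from a dose-range finding test. Without S9-mix, cells had continuous 24 h treatment up to 1,243 μg/mL. With S9-mix, cells had short 4 h treatment plus 20 h recovery up to 310 μg/mL. Micronuclei were scored against the historical vehicle control range.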"}, "[7]": {"test_system": "Salmonella Typhimurium strains TA98, TA100, TA102, TA1535 and TA1537", "assay": "Ames microsuspension test", "assay_type": "cell-based", "conditions": "1.6 to 500 μg/plate, with and without metabolic activation"}, "[8]": {"assay": "Incubation of 14C‐3‐NOP in liver fractions", "assay_type": "in vitro ADME", "conditions": "Sprague-Dawley, rat, liver cytosol", "method_in_brief": "as §1"}, "[9]": {"test_system": "bone marrow cells of Wistar WI (Han) rats", "assay": "In vivo micronucleus test, oral gavage"}, "Wistar rats [10]": {"test_system": "Wistar rats", "assay": "Prenatal developmental toxicity study", "conditions": "rat, in vivo"}, "Wistar rats [11]": {"test_system": "Wistar rats", "assay": "2‐year carcinogenicity study", "assay_type": "in vivo"}, "Beagle dogs": {"test_system": "Beagle dogs", "assay": "90‐day oral gavage study", "assay_type": "in vivo"}, "CByB6F1 Hybrid mice": {"test_system": "CByB6F1 Hybrid mice", "assay": "28‐day oral gavage study with toxicokinetic evaluation of NOPA", "assay_type": "in vivo"}, "[12]": {"assay": "First in vivo toxicokinetic study", "set-up": "species or system male Wistar rats", "method_in_brief": "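Male Wistar rats received a single oral dose of 500 mg/kg bw 14C-labelled test compound under OECD TG 417 and were killed 48 h post-dose. Total radioactivity was measured in plasma, excreta and selected organs and tissues. Tissue levels were expressed as μg test-compound-eq/g and recovery as % of applied dose.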"}, "[13]": {"assay": "Mass balance with volatile trapping and tissue distribution study", "assay_type": "in vivo, male Wistar rats", "method_in_brief": "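Mass balance under OECD TG 417 in male Wistar rats given a single oral dose of 500 mg/kg bw 14C-labelled test compound. Rats were housed individually in air-tight glass metabolism cages. Volatiles were adsorbed in trapping solutions over 0–8 h and 8–24 h, and urine and faeces were collected over 0–24 h. Tissues, carcass and GI contents were taken at 24 h and results expressed as % of dose.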"}, "Incubation of": {"assay": "Incubation of", "conditions": "for 3‐NOP concentration remaining at t = 24 h: 38°C"}, "[14]": {"conditions": "males, 700 mg/kg bw per day (control 0/10)"}}, "data": [{"smiles": "O=[N+]([O-])OCCCO", "note": "[3‐NOP, propan‐1,3‐diol‐mononitrate]", "values": [{"measurement": "Mutation frequencies (MF)", "setting": "[1]", "result": "No biologically significant increases in MF"}, {"measurement": "Frequency of micronuclei", "setting": "[2]; 164, 512 and 1,211 μg/mL, with and without S9‐mix", "result": "no increase in the frequency of micronuclei"}, {"measurement": "Cytotoxicity", "setting": "[2]; up to 1,211 μg/mL", "result": "No cytotoxicity"}, {"measurement": "Frequency of micronuclei", "setting": "[3]; 250, 500 and 1,000 mg/kg bw intraperitoneally", "result": "comparable between treated and negative control groups"}, {"measurement": "Dose showing mortality", "setting": "[3]; preliminary toxicity study, intraperitoneal", "result": "2,000 mg/kg bw"}, {"measurement": "NOAEL for parental toxicity", "setting": "Wistar rats [4]", "result": 100, "unit": "mg/kg bw per day"}, {"measurement": "NOAEL for reproduction and developmental toxicity", "setting": "Wistar rats [4]", "result": "at least 100 mg/kg bw per day"}, {"measurement": "half-life", "setting": "[5]", "result": 66, "unit": "min"}, {"measurement": "Micronucleus frequency", "setting": "[6]; absence of metabolic activation, up to 1,243 μg/mL, 24 h", "result": "no increase in micronucleus frequency"}, {"measurement": "Micronucleus frequency", "setting": "[6]; presence of metabolic activation, up to 310 μg/mL, 4 + 20 h", "result": "statistically significant increase in micronuclei"}, {"measurement": "Revertant colonies", "setting": "[7]", "result": "No significant increase in the mean number of revertant colonies"}, {"measurement": "half-life", "setting": "[8]", "result": 42, "unit": "min"}, {"measurement": "In vivo MN test result", "setting": "[9]; 375, 750 and 1,500 mg/kg bw by gavage", "result": "Equivocal results"}, {"measurement": "Dose showing severe symptoms and mortality", "setting": "[9]; dose‐range finding test, gavage", "result": "2,000 mg/kg bw"}, {"measurement": "Skin sensitisation potential", "setting": "Skin sensitisation study", "result": "did not show any skin sensitisation potential"}, {"measurement": "Maternal NOAEL", "setting": "Wistar rats [10]", "result": 300, "unit": "mg/kg bw per day"}, {"measurement": "Skin irritation potential", "setting": "Skin irritation study", "result": "skin irritant"}, {"measurement": "NOAEL", "setting": "Wistar rats [11]; benign gastrointestinal mesenchymal tumours in small intestines", "result": 100, "unit": "mg 3‐NOP/kg bw per day"}, {"measurement": "Benign mesenchymal cell tumours (PWG)", "setting": "Wistar rats [11]; females, 300 mg/kg bw per day", "result": "three"}, {"measurement": "NOAEL", "setting": "Beagle dogs; females, severe clinical signs in one female", "result": 100, "unit": "mg 3‐NOP/kg bw per day"}, {"measurement": "NOAEL", "setting": "Beagle dogs; males", "result": 300, "unit": "mg 3‐NOP/kg bw per day"}, {"measurement": "Reduction in mean overall food consumption", "setting": "CByB6F1 Hybrid mice; 700 mg/kg bw per day, vs control", "result": 6, "unit": "%"}, {"measurement": "NOAEL", "setting": "CByB6F1 Hybrid mice; blood biochemical changes at 300 mg/kg bw per day", "result": 100, "unit": "mg 3‐NOP/kg bw per day"}, {"measurement": "Decrease of absolute thymus weight", "setting": "CByB6F1 Hybrid mice; males, 700 mg/kg bw per day", "result": 22, "unit": "%"}, {"measurement": "Decrease of relative thymus weight", "setting": "CByB6F1 Hybrid mice; males, 700 mg/kg bw per day", "result": 23, "unit": "%"}, {"measurement": "Incidence of mild inflammation of the eye striated muscle", "setting": "CByB6F1 Hybrid mice; [14]", "result": "4/10"}, {"measurement": "Incidence of minimal to mild adrenal cortical vacuolation", "setting": "CByB6F1 Hybrid mice; [14]", "result": "4/10"}, {"measurement": "Skin corrosion potential", "setting": "Skin corrosion study", "result": "not corrosive to skin"}, {"measurement": "Mean overall recovery of the radioactivity applied", "setting": "[12]; 48 h", "result": 28, "unit": "%"}, {"measurement": "Radioactivity recovered from tissues, organs and carcass", "setting": "[12]; 48 h", "result": "5.5 % of the dose"}, {"measurement": "Radioactivity remaining in gastrointestinal content", "setting": "[12]; 48 h", "result": "0.2 % of the dose"}, {"measurement": "Radioactivity concentration in adrenal glands", "setting": "[12]; 48 h after 500 mg/kg bw", "result": 113.9, "unit": "μg 3‐NOP‐eq/g"}, {"measurement": "Radioactivity concentration in brain", "setting": "[12]; 48 h after 500 mg/kg bw", "result": 31.2, "unit": "μg NOP‐eq/g"}, {"measurement": "Radioactivity concentration in fat", "setting": "[12]; 48 h after 500 mg/kg bw", "result": 23.5, "unit": "μg NOP‐eq/g"}, {"measurement": "Radioactivity concentration in kidney", "setting": "[12]; 48 h after 500 mg/kg bw", "result": 71.6, "unit": "μg 3‐NOP‐eq/g"}, {"measurement": "Radioactivity concentration in liver", "setting": "[12]; 48 h after 500 mg/kg bw", "result": 139.6, "unit": "μg 3‐NOP‐eq/g"}, {"measurement": "Radioactivity concentration in muscle", "setting": "[12]; 48 h after 500 mg/kg bw", "result": 27.1, "unit": "μg NOP‐eq/g"}, {"measurement": "Radioactivity recovered in total excreta", "setting": "[12]; at 48 h", "result": "20 % of the dose"}, {"measurement": "Radioactivity recovered in urine", "setting": "[12]; first 24 h", "result": "17.6 % of the dose"}, {"measurement": "Radioactivity recovered in urine", "setting": "[12]; interval 24‐48 h", "result": "0.3 % of the dose"}, {"measurement": "Cmax radioactivity in plasma", "setting": "[12]; single oral 500 mg/kg bw", "result": "about 600 μg 3‐NOP‐eq/g"}, {"measurement": "Radioactivity in plasma after 48 h", "setting": "[12]; single oral 500 mg/kg bw", "result": 27, "unit": "μg 3‐NOP‐eq/g"}, {"measurement": "Time of Cmax radioactivity in plasma", "setting": "[12]; single oral 500 mg/kg bw", "result": 1, "unit": "h"}, {"measurement": "Radioactivity excreted in faeces", "setting": "[12]; within 48 h", "result": "2.3 % of the dose"}, {"measurement": "Radioactivity exhaled", "setting": "[13]; 0 to 8 h post‐dose", "result": 64.3, "unit": "%"}, {"measurement": "Dose recovered in faeces", "setting": "[13]; 0 to 24 h", "result": "1.2 % of the dose"}, {"measurement": "Dose recovered in urine", "setting": "[13]; 0 to 24 h", "result": "9.8 % of the dose"}, {"measurement": "Radioactivity exhaled", "setting": "[13]; 8 to 24 h post‐dose", "result": 13.0, "unit": "%"}, {"measurement": "Dose in the gastrointestinal tract content", "setting": "[13]; 24 h", "result": "0.5 % of the dose"}, {"measurement": "Dose remaining in the tissues and carcass", "setting": "[13]; 24 h", "result": "7.7 % of the dose"}, {"measurement": "Overall recovery of radioactivity", "setting": "[13]; 24 h", "result": 99.3, "unit": "%"}, {"measurement": "Dose recovered from the volatile traps (almost all as 14CO2)", "setting": "[13]; 24 h after single oral 500 mg/kg bw", "result": "77.4 % of the dose"}, {"measurement": "Mean concentration of radioactive compounds in blood", "setting": "[13]; 24 h post‐dose", "result": 48.7, "unit": "μg 3‐NOP‐eq/g"}, {"measurement": "Radioactivity concentration in adrenal glands", "setting": "[13]; 24 h post‐dose", "result": 159.3, "unit": "μg 3‐NOP‐eq/g"}, {"measurement": "Radioactivity concentration in brain", "setting": "[13]; 24 h post‐dose", "result": 24.8, "unit": "μg 3‐NOP‐eq/g"}, {"measurement": "Radioactivity concentration in fat", "setting": "[13]; 24 h post‐dose", "result": 58.9, "unit": "μg 3‐NOP‐eq/g"}, {"measurement": "Radioactivity concentration in kidney", "setting": "[13]; 24 h post‐dose", "result": 118.4, "unit": "μg 3‐NOP‐eq/g"}, {"measurement": "Radioactivity concentration in liver", "setting": "[13]; 24 h post‐dose", "result": 184.5, "unit": "μg 3‐NOP‐eq/g"}, {"measurement": "Radioactivity concentration in muscle", "setting": "[13]; 24 h post‐dose", "result": 42.4, "unit": "μg 3‐NOP‐eq/g"}, {"measurement": "Radioactivity in the non‐dissolved fractions", "setting": "Incubation of; 2.2 mg/L", "result": "≤ 5.5", "unit": "%"}, {"measurement": "3‐NOP concentration remaining at t = 24 h", "setting": "Incubation of; 2.2 mg/L, anaerobic", "result": 0, "unit": "%"}, {"measurement": "Radioactivity in the non‐dissolved fractions", "setting": "Incubation of; 23 mg/L", "result": 7, "unit": "%"}, {"measurement": "3‐NOP concentration remaining at t = 24 h", "setting": "Incubation of; 23 mg/L, anaerobic", "result": "< 0.1", "unit": "%"}, {"measurement": "Radioactivity in the trapped gas phases", "setting": "Incubation of; 23 or 2.2 mg/L, up to 24 h at 38°C, anaerobic, pH about 6.2", "result": "≤ 0.1 % of the total radioactivity"}, {"measurement": "3‐NOP concentration remaining", "setting": "Incubation of; after 6 h", "result": 54, "unit": "%"}, {"measurement": "3‐NOP concentration remaining", "setting": "Incubation of; after 12 h", "result": 6, "unit": "%"}, {"measurement": "Abiotic degradation of 3‐NOP to propane‐1,3‐diol", "setting": "Incubation of; control samples (no or only minor)", "result": 9.8, "unit": "%"}]}]}
